# Experimental data published in the M2OR odorant receptor database.
# Positions count from the first letter of the chain named.
# Key:
# Details in all cases: stereoisomer not certain
# OR1A2 (Homo sapiens) = target: T1, OR1A2 (Homo sapiens) (UniProt Q9Y585)
# T1 sequence (whole entry): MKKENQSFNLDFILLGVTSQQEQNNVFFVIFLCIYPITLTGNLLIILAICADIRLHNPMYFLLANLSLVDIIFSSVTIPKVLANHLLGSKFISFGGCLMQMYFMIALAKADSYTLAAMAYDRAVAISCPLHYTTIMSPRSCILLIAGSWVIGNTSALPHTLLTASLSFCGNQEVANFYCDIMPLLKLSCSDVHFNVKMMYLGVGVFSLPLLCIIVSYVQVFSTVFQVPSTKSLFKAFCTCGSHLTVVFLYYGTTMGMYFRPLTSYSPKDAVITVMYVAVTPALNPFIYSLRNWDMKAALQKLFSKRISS
# Procedure, shortened: (§1)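 Transient luciferase assays in mammalian cell lines were common, though methods varied by source. The values come from published papers and their supplementary material, with extra details from the original authors when needed. Responsive refers to a measured signal the original authors judged statistically different from baseline, and non-responsive (inactive) to the remainder.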
# [1] = tested on: OR1A1 G108A N109K A154T N155S
# Procedure, shortened: as §1
# OR1A1 G108A N109K = tested on: OR1A1 G108A N109K
# Procedure, shortened: as §1
# OR1A1 G108A = tested on: OR1A1 G108A
# Chain of OR1A1 G108A (as listed by the source, stated change not applied): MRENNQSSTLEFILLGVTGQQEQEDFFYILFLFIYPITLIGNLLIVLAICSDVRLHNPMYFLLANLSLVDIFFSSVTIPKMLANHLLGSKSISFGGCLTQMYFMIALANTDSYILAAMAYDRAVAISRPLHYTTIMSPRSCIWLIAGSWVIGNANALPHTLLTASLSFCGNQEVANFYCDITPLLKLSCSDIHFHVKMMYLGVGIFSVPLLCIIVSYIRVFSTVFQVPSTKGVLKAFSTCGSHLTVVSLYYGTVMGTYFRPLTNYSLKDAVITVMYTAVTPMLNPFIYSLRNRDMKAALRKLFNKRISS
# Procedure, shortened: as §1
# OR1A1 I114T = tested on: OR1A1 I114T
# Chain of OR1A1 I114T (as listed by the source, stated change not applied): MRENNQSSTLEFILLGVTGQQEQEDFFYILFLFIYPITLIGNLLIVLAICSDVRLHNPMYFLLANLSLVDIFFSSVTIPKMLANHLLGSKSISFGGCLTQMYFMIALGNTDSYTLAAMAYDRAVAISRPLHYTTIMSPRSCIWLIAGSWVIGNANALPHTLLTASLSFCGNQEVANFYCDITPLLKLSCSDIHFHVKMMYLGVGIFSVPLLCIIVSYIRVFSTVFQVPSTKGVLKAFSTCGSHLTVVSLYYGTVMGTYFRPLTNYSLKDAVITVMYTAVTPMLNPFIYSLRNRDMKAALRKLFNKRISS
# Procedure, shortened: as §1
# OR1A1 I205V = tested on: OR1A1 I205V
# Chain of OR1A1 I205V (as listed by the source, stated change not applied): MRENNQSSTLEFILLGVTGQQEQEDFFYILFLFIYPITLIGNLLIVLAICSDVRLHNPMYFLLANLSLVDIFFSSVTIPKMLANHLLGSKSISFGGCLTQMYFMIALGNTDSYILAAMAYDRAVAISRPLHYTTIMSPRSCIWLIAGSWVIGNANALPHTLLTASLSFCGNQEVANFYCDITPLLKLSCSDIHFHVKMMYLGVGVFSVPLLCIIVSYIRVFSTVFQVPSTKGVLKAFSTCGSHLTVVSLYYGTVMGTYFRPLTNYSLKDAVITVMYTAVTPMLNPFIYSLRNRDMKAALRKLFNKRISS
# Procedure, shortened: as §1
# OR1A1 N109K = tested on: OR1A1 N109K
# Chain of OR1A1 N109K (as listed by the source, stated change not applied): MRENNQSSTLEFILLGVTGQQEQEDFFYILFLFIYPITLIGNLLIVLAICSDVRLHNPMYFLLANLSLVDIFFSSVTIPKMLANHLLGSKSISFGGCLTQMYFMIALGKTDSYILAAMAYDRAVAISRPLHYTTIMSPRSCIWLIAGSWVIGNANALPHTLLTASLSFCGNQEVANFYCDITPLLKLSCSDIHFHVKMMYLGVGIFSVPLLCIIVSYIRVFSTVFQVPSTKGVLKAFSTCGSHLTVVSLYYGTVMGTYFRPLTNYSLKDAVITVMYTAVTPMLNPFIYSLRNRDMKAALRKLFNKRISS
# Procedure, shortened: as §1
# OR1A1 T110A = tested on: OR1A1 T110A
# Chain of OR1A1 T110A (as listed by the source, stated change not applied): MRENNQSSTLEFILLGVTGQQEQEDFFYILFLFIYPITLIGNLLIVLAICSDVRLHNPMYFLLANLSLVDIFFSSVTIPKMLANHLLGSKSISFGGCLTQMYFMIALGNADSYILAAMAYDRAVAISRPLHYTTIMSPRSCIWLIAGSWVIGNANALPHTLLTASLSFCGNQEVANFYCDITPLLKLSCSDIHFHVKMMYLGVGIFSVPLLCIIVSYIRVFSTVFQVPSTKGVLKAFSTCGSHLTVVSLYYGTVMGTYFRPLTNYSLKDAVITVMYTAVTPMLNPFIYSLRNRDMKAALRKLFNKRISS
# Procedure, shortened: as §1
# OR1A1 T277V = tested on: OR1A1 T277V
# Chain of OR1A1 T277V (as listed by the source, stated change not applied): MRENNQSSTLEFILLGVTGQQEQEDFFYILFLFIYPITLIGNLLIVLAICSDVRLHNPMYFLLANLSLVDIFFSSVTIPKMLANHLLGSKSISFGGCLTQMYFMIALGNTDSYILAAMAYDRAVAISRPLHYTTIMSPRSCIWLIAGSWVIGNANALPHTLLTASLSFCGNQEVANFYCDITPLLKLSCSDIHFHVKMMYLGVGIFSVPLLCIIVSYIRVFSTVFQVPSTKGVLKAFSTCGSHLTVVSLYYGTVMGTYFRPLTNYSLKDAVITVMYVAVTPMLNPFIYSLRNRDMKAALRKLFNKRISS
# Procedure, shortened: as §1
# OR1A1 T99M = tested on: OR1A1 T99M
# Chain of OR1A1 T99M (as listed by the source, stated change not applied): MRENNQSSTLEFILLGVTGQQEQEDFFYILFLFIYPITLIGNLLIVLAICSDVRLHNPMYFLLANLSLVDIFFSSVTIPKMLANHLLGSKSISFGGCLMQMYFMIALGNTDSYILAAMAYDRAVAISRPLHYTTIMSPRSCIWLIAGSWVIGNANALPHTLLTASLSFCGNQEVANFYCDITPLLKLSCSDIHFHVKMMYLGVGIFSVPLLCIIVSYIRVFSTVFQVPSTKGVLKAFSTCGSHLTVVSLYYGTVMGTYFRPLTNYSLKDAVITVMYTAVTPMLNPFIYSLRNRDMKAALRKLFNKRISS
# Procedure, shortened: as §1
# OR1A1 V254T = tested on: OR1A1 V254T
# Chain of OR1A1 V254T (as listed by the source, stated change not applied): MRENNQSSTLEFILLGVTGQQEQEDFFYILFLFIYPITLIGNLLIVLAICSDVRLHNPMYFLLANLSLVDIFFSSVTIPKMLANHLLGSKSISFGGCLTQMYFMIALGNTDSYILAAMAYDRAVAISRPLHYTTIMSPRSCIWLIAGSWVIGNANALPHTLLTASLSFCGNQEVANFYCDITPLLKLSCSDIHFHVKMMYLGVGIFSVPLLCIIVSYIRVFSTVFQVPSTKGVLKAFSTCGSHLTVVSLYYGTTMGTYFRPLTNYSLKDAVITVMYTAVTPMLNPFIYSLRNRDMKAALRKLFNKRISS
# Procedure, shortened: as §1
# OR1A2 A108G K109N S155N = tested on: OR1A2 A108G K109N S155N
# Procedure, shortened: as §1
# [2] = tested on: OR1A2 A108G K109N T154A S155N
# Procedure, shortened: as §1
# OR1A2 A108G K109N T154A = tested on: OR1A2 A108G K109N T154A
# Procedure, shortened: as §1
# OR1A2 A108G K109N = tested on: OR1A2 A108G K109N
# Procedure, shortened: as §1
# OR1A2 A108G T154A S155N = tested on: OR1A2 A108G T154A S155N
# Procedure, shortened: as §1
# OR1A2 A108G = tested on: OR1A2 A108G
# Chain of OR1A2 A108G (as listed by the source, stated change not applied): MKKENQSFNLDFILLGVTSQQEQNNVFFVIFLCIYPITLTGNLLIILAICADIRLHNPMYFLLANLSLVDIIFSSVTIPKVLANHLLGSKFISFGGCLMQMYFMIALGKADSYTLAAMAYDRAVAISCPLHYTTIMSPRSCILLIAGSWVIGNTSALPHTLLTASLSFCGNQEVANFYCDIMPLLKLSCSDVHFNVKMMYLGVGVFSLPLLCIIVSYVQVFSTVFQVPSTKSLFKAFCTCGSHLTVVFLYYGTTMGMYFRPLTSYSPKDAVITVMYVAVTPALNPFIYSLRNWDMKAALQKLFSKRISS
# Procedure, shortened: as §1
# OR1A2 K109N T154A S155N = tested on: OR1A2 K109N T154A S155N
# Procedure, shortened: as §1
# OR1A2 K109N = tested on: OR1A2 K109N
# Chain of OR1A2 K109N (as listed by the source, stated change not applied): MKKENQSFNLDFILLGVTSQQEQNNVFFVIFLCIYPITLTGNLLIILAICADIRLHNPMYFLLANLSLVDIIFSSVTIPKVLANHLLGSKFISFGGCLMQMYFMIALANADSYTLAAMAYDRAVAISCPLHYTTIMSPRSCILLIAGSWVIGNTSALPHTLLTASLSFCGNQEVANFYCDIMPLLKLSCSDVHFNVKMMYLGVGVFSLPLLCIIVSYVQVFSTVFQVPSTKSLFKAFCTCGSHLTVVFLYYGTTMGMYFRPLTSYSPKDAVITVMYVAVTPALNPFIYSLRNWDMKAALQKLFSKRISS
# Procedure, shortened: as §1
# OR1A2 G256C W293C = tested on: T2, OR1A2 G256C W293C
# T2 sequence (whole entry): T1 sequence (whole entry) with G256C, W293C
# Procedure, shortened: as §1
# 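Further: active if original authors judged signal statistically different from baseline.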
compound,measurement,setting,value
CCCCCCC=CC=O,odorant receptor agonist call,OR1A2 (Homo sapiens),inactive
CCCCS,odorant receptor agonist call,OR1A2 (Homo sapiens),inactive
O=C([O-])CCCCC(=O)[O-].[H+].[H+],odorant receptor agonist call,OR1A2 (Homo sapiens),inactive
CCCCCCCC=CC=CC=O,odorant receptor agonist call,OR1A2 (Homo sapiens),inactive
CCCCC(=O)O,odorant receptor agonist call,OR1A2 (Homo sapiens),inactive
CC(C)=CCCC(C)=CC#N,odorant receptor agonist call,OR1A2 (Homo sapiens),inactive
O=C([O-])CCC(=O)[O-].[H+].[H+],odorant receptor agonist call,OR1A2 (Homo sapiens),inactive
C=CC(C)=CCC=C(C)CCC=C(C)C,odorant receptor agonist call,OR1A2 (Homo sapiens),inactive
CSCCCO,odorant receptor agonist call,OR1A2 (Homo sapiens),inactive
CCCC(C)C=O (stereo not drawn),odorant receptor agonist call,OR1A2 (Homo sapiens),inactive
C=CC(C)(O)CCC=C(C)CCC=C(C)C (stereo not drawn),odorant receptor agonist call,OR1A2 (Homo sapiens),active
CCCCCCCCCO,odorant receptor agonist call,OR1A2 (Homo sapiens),inactive
CC(=O)c1c(C)c([N+](=O)[O-])c(C(C)(C)C)c([N+](=O)[O-])c1C,odorant receptor agonist call,OR1A2 (Homo sapiens),inactive
CCCCCC(S)C(C)CO (stereo not drawn),odorant receptor agonist call,OR1A2 (Homo sapiens),inactive
CC=CC(=O)C1=C(C)C=CCC1(C)C,odorant receptor agonist call,OR1A2 (Homo sapiens),inactive
CCCCCCCC(=O)[O-].[H+],odorant receptor agonist call,OR1A2 (Homo sapiens),inactive
CC(=O)C=CC1=C(C)CCCC1(C)C,odorant receptor agonist call,OR1A2 (Homo sapiens),active
CCCCC=CC=CC=O,odorant receptor agonist call,OR1A2 (Homo sapiens),inactive
COc1nccnc1CC(C)C,odorant receptor agonist call,OR1A2 (Homo sapiens),inactive
CC1CCCCCCCCCCCCC(=O)C1 (stereo not drawn),odorant receptor agonist call,OR1A2 (Homo sapiens),inactive
CCCCCCCO,odorant receptor agonist call,OR1A2 (Homo sapiens),inactive
CC(=O)C=CC1C(C)=CCCC1(C)C (stereo not drawn),odorant receptor agonist call,OR1A2 (Homo sapiens),active
C=C(C)C1CC=C(C)C(O)C1 (stereo not drawn),odorant receptor agonist call,OR1A2 (Homo sapiens),active
CSCCC=O,odorant receptor agonist call,OR1A2 (Homo sapiens),inactive
COc1nccnc1C(C)C,odorant receptor agonist call,OR1A2 (Homo sapiens),inactive
Cc1nccnc1C,odorant receptor agonist call,OR1A2 (Homo sapiens),inactive
COc1ccccc1,odorant receptor agonist call,OR1A2 (Homo sapiens),inactive
CCCCCCC(=O)[O-].[H+],odorant receptor agonist call,OR1A2 (Homo sapiens),inactive
CCc1nccnc1CC,odorant receptor agonist call,OR1A2 (Homo sapiens),inactive
CC(C)=CCCC(C)CCO (stereo not drawn),odorant receptor agonist call,[1],inactive
same,odorant receptor agonist call,OR1A1 G108A N109K,inactive
same,odorant receptor agonist call,OR1A1 G108A,inactive
same,odorant receptor agonist call,OR1A1 I114T,active
same,odorant receptor agonist call,OR1A1 I205V,active
same,odorant receptor agonist call,OR1A1 N109K,inactive
same,odorant receptor agonist call,OR1A1 T110A,active
same,odorant receptor agonist call,OR1A1 T277V,active
same,odorant receptor agonist call,OR1A1 T99M,active
same,odorant receptor agonist call,OR1A1 V254T,active
same,odorant receptor agonist call,OR1A2 (Homo sapiens),active
same,odorant receptor agonist call,OR1A2 A108G K109N S155N,active
same,odorant receptor agonist call,[2],active
same,odorant receptor agonist call,OR1A2 A108G K109N T154A,active
same,odorant receptor agonist call,OR1A2 A108G K109N,active
same,odorant receptor agonist call,OR1A2 A108G T154A S155N,active
same,odorant receptor agonist call,OR1A2 A108G,active
same,odorant receptor agonist call,OR1A2 K109N T154A S155N,active
same,odorant receptor agonist call,OR1A2 K109N,active
CC(C)=CCCC(C)CC(=O)O (stereo not drawn),odorant receptor agonist call,OR1A2 (Homo sapiens),inactive
CCC=CCCC=CC=O,odorant receptor agonist call,OR1A2 (Homo sapiens),inactive
CC1(C)C2CC=C(C=O)C1C2 (stereo not drawn),odorant receptor agonist call,OR1A2 (Homo sapiens),inactive
CC(CO)CS (stereo not drawn),odorant receptor agonist call,OR1A2 (Homo sapiens),inactive
C=CC(O)CCCCC (stereo not drawn),odorant receptor agonist call,OR1A2 (Homo sapiens),inactive
CC(CC=O)CCCC(C)(C)O (stereo not drawn),odorant receptor agonist call,OR1A2 (Homo sapiens),active
CC1CCC(C(C)C)C(=O)C1 (stereo not drawn),odorant receptor agonist call,OR1A2 (Homo sapiens),inactive
CCCCCC=CC=CC=O,odorant receptor agonist call,OR1A2 (Homo sapiens),active
CCCCCC(=O)C(C)C(C)=O (stereo not drawn),odorant receptor agonist call,OR1A2 (Homo sapiens),inactive
CCCCC(S)C(C)CO (stereo not drawn),odorant receptor agonist call,OR1A2 (Homo sapiens),active
C=CC(=O)CC,odorant receptor agonist call,OR1A2 (Homo sapiens),inactive
CCC1OC(C)=C(O)C1=O (stereo not drawn),odorant receptor agonist call,OR1A2 (Homo sapiens),inactive
same,odorant receptor agonist call,OR1A2 G256C W293C,inactive
CC=CC(=O)C1=C(C)CCCC1(C)C,odorant receptor agonist call,OR1A2 (Homo sapiens),inactive
CCCCCCCCC(=O)O,odorant receptor agonist call,OR1A2 (Homo sapiens),inactive
COC(C=C(C)CCC=C(C)C)OC,odorant receptor agonist call,OR1A2 (Homo sapiens),inactive
CCCCCC=O,odorant receptor agonist call,OR1A2 (Homo sapiens),inactive
CCC=CCCCCCC=O,odorant receptor agonist call,OR1A2 (Homo sapiens),active
C=C(C)C1CC=C(C)C(OC(C)=O)C1 (stereo not drawn),odorant receptor agonist call,OR1A2 (Homo sapiens),inactive
CCC(C)c1nccnc1OC (stereo not drawn),odorant receptor agonist call,OR1A2 (Homo sapiens),inactive
Cc1cnccn1,odorant receptor agonist call,OR1A2 (Homo sapiens),inactive
C=CC(=O)CCCCC,odorant receptor agonist call,OR1A2 (Homo sapiens),active
CC1=C(O)C(=O)C(C)O1 (stereo not drawn),odorant receptor agonist call,OR1A2 (Homo sapiens),inactive
same,odorant receptor agonist call,OR1A2 G256C W293C,inactive
CC1=C(O)C(=O)OC1C (stereo not drawn),odorant receptor agonist call,OR1A2 (Homo sapiens),inactive
same,odorant receptor agonist call,OR1A2 G256C W293C,inactive
CC1=NC(C)C(C)S1 (stereo not drawn),odorant receptor agonist call,OR1A2 (Homo sapiens),inactive
same,odorant receptor agonist call,OR1A2 G256C W293C,inactive
CC(C)C12CCC(C)(CC1)O2,odorant receptor agonist call,OR1A2 (Homo sapiens),inactive
CCc1cnccn1,odorant receptor agonist call,OR1A2 (Homo sapiens),inactive
Cc1cnc(C)c(C)n1,odorant receptor agonist call,OR1A2 (Homo sapiens),inactive
same,odorant receptor agonist call,OR1A2 G256C W293C,inactive
CCCCCCC=CCCC=O,odorant receptor agonist call,OR1A2 (Homo sapiens),inactive
same,odorant receptor agonist call,OR1A2 G256C W293C,inactive
CCCCCCO,odorant receptor agonist call,OR1A2 (Homo sapiens),inactive
CC(=O)OCCC(C)C,odorant receptor agonist call,OR1A2 (Homo sapiens),inactive
CC(C)=CCCC(C)=CCCC(C)=CCO,odorant receptor agonist call,OR1A2 (Homo sapiens),inactive
CCCCCC=CCCC=O,odorant receptor agonist call,OR1A2 (Homo sapiens),active
CCCCCCCCO,odorant receptor agonist call,OR1A2 (Homo sapiens),active
CCC1OC(=O)C(O)=C1C (stereo not drawn),odorant receptor agonist call,OR1A2 (Homo sapiens),inactive
same,odorant receptor agonist call,OR1A2 G256C W293C,inactive
C=C(C)C1CC=C(C)CC1 (stereo not drawn),odorant receptor agonist call,OR1A2 (Homo sapiens),active
C1CCNC1,odorant receptor agonist call,OR1A2 (Homo sapiens),inactive
CCCC(S)CCOC(C)=O (stereo not drawn),odorant receptor agonist call,OR1A2 (Homo sapiens),inactive
same,odorant receptor agonist call,OR1A2 G256C W293C,inactive
CCc1ncc(C)nc1CC,odorant receptor agonist call,OR1A2 (Homo sapiens),inactive
CCCCCO,odorant receptor agonist call,OR1A2 (Homo sapiens),inactive
CN(C)C,odorant receptor agonist call,OR1A2 (Homo sapiens),inactive
CCC(S)C(C)CO (stereo not drawn),odorant receptor agonist call,OR1A2 (Homo sapiens),inactive
CC(=O)CCc1ccc(O)cc1,odorant receptor agonist call,OR1A2 (Homo sapiens),inactive
